Results reported in the RNAGym collection of RNA variant scans (doi:10.1126/science.aae0568).
Variants at the floor of the assay were thinned out.

B1: tRNA (parent)
chain: GUUCCGUUGGCGUAAUGGUAACGCGUCUCCCUCCUAAGGAGAAGACUGCGGGUUCGAGUCCCGUACGGAACG

Variants of: B1
Experiment: yeast fitness relative to wild type (ratio to wild type); higher = fitter; tRNA-Arg(CCU), competitive growth, 37 C, YPD
Summary of the method: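 Variants of the tRNA-Arg(CCU) gene were chemically synthesised with a 3% per-site mutation rate across 69 sites and placed at the native genomic locus in Saccharomyces cerevisiae. Six parallel replicates of the pooled strains were competed in YPD at 37°C for 24 hours, and gene amplicons from the start and end populations were read by 100-nucleotide paired-end sequencing. Darwinian fitness relative to wild type was derived from changes in genotype frequencies. Genotypes required ≥ 100 starting reads, and estimates < 0.5 were set to 0.5.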

Variant | yeast fitness
GAUCCGUUGGGGUAAUGGUAACGCGUCUCCCUCCUAAGGAGAAGACUGCGGGUUCGAGUCACGUACGGAACG [U2A C11G C61A] | ≤ 0.5
GAUCAGUUGGCGUAAUGGUAACGCGUCUCCCUCCUAAGGAGAAGACUGCGGGUUCGAGUACCGUACGGAACG [U2A C5A C60A] | ≤ 0.5
GAUCAGUUGGCGUAAUGGUAACGCGUCUCCCUUCUAAGGAGAAGACUGCGGGUUCGGGUCCCGUAGGGAACG [U2A C5A C33U A57G C66G] | ≤ 0.5
GAUCCGUUGGGGUAAUGGUAGCGCGUCUCCCUCCUAAGGAGAAGACUGCGGGUUCGAGUCCCGUGCGGAACG [U2A C11G A21G A65G] | ≤ 0.5
GAUCAGUUGGCGUAAUGGUAACGCGUCUCCCUCCUAAGGAGAAGACUGCAGGUUCGAGUCCCGUACGGAACG [U2A C5A G50A] | ≤ 0.5
GAUCGGUUGGCGUAAUGGUAACGCGUCUCCCUCCUAAGGAGUAGACUGCGGGUUCGAGUCCCGUACGGAACG [U2A C5G A42U] | ≤ 0.5
GAUCGGUUGGCGUAAUGGUAACGCGUCUCCCUCCUAAGGAGGAGACUGCGGGUUCGAGUCCCGUACGGAACG [U2A C5G A42G] | 0.541
GAUCCGUUGGAGUAAUGGUAACGGGUCUCCCUCCUAAGGAGAAGACGGCGGGUUCGAGUCCCGUACGGAACG [U2A C11A C24G U47G] | ≤ 0.5
GAUCUGUUGGCGUAAUGGUAACGCGUCUCCCUCCUAAGGAGAAGACAGCGGAUUCGAGUCCCGUACGGAACG [U2A C5U U47A G52A] | ≤ 0.5
GAUCGGUUGGCGUAAUGGUAACGCGUCUCCCUCCUAAGGAGAAGACUGCGGGUUCGAGUCCCGUAUGGAACG [U2A C5G C66U] | 0.657
GAUCCGUUGGGGUAAUGGUAACGCGUCACCCUCCUAAGGAGAAGACUGCGGGUUCGAGUCCCGUGCGGAACG [U2A C11G U28A A65G] | ≤ 0.5
GAUCUGUUGGCGUAAUGGUAACGCGUCUCCCUCCUAAGGAGAAGACUACGGGUUCGAGUCCCGUACGGAACG [U2A C5U G48A] | 0.611
GAUCCGUUGGGGUAAUGGUAACGCAUCUCCCUCCUAAGGAGAAGACUGAGGGUUCGAGUCCCGUACGGAACG [U2A C11G G25A C49A] | 0.553
GAUCCGUUGGGGUAAUGGUAACGCGUCUCCCUCCUAAGGAGAAGACAGCGGGUUCGAGUCCCGUACGGAACG [U2A C11G U47A] | ≤ 0.5
GAUCUGUUGGCGUAGUGGUAACGCGUCUCCCUCUUAAGGACAAGACUGCGGGUUAGAGUCCCGUACGGAACG [U2A C5U A15G C34U G41C C55A] | ≤ 0.5
GAUCCGUUGGGGUAAUAGUUACGCGUCUCCCUGCUAACGAGAAGACUGCGGGUUCGAGUCCCGUACGGAACG [U2A C11G G17A A20U C33G G38C] | ≤ 0.5
GAUCCGUUGGGGUAAUGGUAACGCAUCUCCCUCCUAAGGUGAAGACUGAGGGUUUGAGUCCCGUACGGAACG [U2A C11G G25A A40U C49A C55U] | ≤ 0.5
GAUCCGUUGGUGUUAUGGGAACGCGUCUCCCUCCUAAGGAGAAGACUGCGGGUUCGAGUCCCGUACGGAACG [U2A C11U A14U U19G] | ≤ 0.5
GAUCGGUUGGCGUGAUGGUAACGCGUCUCGCUCCUAAGGAGAAGAUUGCGGGUUCGAGUCCCGUAAGGAUCG [U2A C5G A14G C30G C46U C66A A70U] | ≤ 0.5

Variant | yeast fitness
GAUCGGUUGGCGUAAUGGUAACGCGUCUCCUUCCUAAGGAGAAGACUGCGGGUUCGAGUCCCGUAUGGAACG [U2A C5G C31U C66U] | ≤ 0.5
GAUCCGUUGGAGUAAUGGUAACGCGUCUCCCUCCUAACGAGAAGACUGCGGGUUCGAGUACCGUACGGAACG [U2A C11A G38C C60A] | 0.582
GAUCCGUUGGGGUAAUGGUAGCGCGUCUCCCUCCUAAGGAGAAGACUGCGGGUUCGAGUCCCGUACGGAACG [U2A C11G A21G] | 0.567
GAUCGGUAGGCGUAAUGGUAACGUGUCUCCCUCCUAAGGAGAAGACUGCGGGUUCGAGUCGCGUAUGGUACG [U2A C5G U8A C24U C61G C66U A69U] | ≤ 0.5
GAUCAGUUGGCGUAAUGGUAACGCGUCUUCCUCCUAAGGAGAAGACUGCGGGUUCGAGUCCUGUACGGAUCG [U2A C5A C29U C62U A70U] | ≤ 0.5
GAUCGGUUGGCGUAAUGGUAACGUGUCUCGCUCCUAAGGAGAAGACUGUGGGUUCGAGUCCCGUACGGAACG [U2A C5G C24U C30G C49U] | ≤ 0.5
GAUCCGUUGGAGUAAUGGUAACGCGUCUCCCUCCUAAGGAGAAGACUGCGGGUUCGAGUCCCGUACGGAACG [U2A C11A] | 0.614
GAUCCGUUGGGGUAAUGGUAACGCGUCUCCCUCCUAAGGAGAAGACUGCGGGUUCGAGUCCCGUACGGAACG [U2A C11G] | 0.647
GAUCCGUUGGGGUAAUGGUAACGCGUCUCCCUCCUAAGGAGAAGACUGCGGGUCCGAGUCGCGUACGGAACG [U2A C11G U54C C61G] | ≤ 0.5
GAUCCGUUGGUGUAAUGGGAACGCGUCUCCCUCCUAAGGAGAAGACUGCGGGUUCGAGUCCCGUACGGAACG [U2A C11U U19G] | 0.647
GAUCCGUUGGUGUAAUGGUAACGCGUCUCCCUCCUAAGGAGAAGACUGCGGGUUCGAGUCCCGUACGGACCG [U2A C11U A70C] | 0.587
GAUCGGUUGGCGUUAUGGAAACCCGUCUACCUCCUAAGGAGAAGACUGCGGGUUCGAGUCCCGUAAGGAACG [U2A C5G A14U U19A G23C C29A C66A] | ≤ 0.5
GAUCUGUUGGCGUAAUGGUAACGUGUCUCCCUCUUAAGGCGAAGACUGCGGGUUCGAGUCCCGUACGGAACG [U2A C5U C24U C34U A40C] | ≤ 0.5
GAUCAGUUGGCGUAAUGGUAACGCGUCUCCCUCCUAAGGAGAAGAUUGCCGGUUCGAGUCCCGUACGGAACG [U2A C5A C46U G50C] | ≤ 0.5
GAUCCGUUGGAGUAAUGGUAACGCGUCUCCUUCCUAAGGAGAAGACUGCGGGUUCGAGUCCCGUACGGAACG [U2A C11A C31U] | ≤ 0.5
GAUCGGUUGGCGUAAUGGUAACGUGUCUCGCUCCUAAGGAGAAGACUGCGGGUUCGAGUCCCGUACGGACCG [U2A C5G C24U C30G A70C] | 0.54
GAUCUGUUGGCGUAAUGGUAACGCGUCUCCCUCCUAAGGAGAAGACUGCGGGUUCGAGUCCCGCACGGAACG [U2A C5U U64C] | 1.06
GAUCCGUUGGGGUAAUGGUAACGCGUCUCCCUCCUAAGGAGAAGACUGAGGGUUCGAGUCCCGUACGGAGCG [U2A C11G C49A A70G] | ≤ 0.5
GAUCAGUUGGCGUAAUGGUAACGCGUCUCUCUCCUAAGGAGAAGACUGCGGGUUCGAGUCCCGUACGGUACG [U2A C5A C30U A69U] | ≤ 0.5
